The source made the active and inactive calls. No cut-off for these calls is given here.
Assays:
[1] = Cytotoxicity against HEK293A cells assessed as reduction in cell viability after 24 hrs by MTT assay; assay type: cell-based; conditions: human, hek293-a
How it was run: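 Log-phase cells seeded at 1 × 10⁴ per well. Lung cancer lines (A549, NCI-H23, NCI-H460) and normal lines (IMR-90, QSG-7701, HEK-293A) each exposed to 1, 3, 10, 30 and 100 μM for 24 h. MTT (5 mg/mL stock) added for 2 h at 37°C, formazan dissolved in DMSO, absorbance read at 490 nm. Three independent experiments, mean ± SD.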

A549 [2] = test: Induction of apoptosis in human A549 cells assessed as decrease in Bcl-2 expression at 3 uM after 24 hrs by Western blot analysis; assay type: functional, cell-based
How it was run: (§1)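 A549 cells exposed to 3 μM for 3, 6, 12 or 24 h; where NAC is used, 10 mM NAC is added 30 min before 24 h treatment. Lysate protein (30 μg) is run on 12% SDS-PAGE, blotted to nitrocellulose, blocked in 5% milk, primary antibody overnight at 4°C, then HRP anti-IgG. β-actin loading control; densitometry; three independent experiments, mean ± SD.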

A549 [3] = test: Induction of apoptosis in human A549 cells assessed as increase in Bad levels at 3 uM after 24 hrs by Western blot analysis; assay type: functional, cell-based; how it was run: as §1
A549 [4] = test: Induction of apoptosis in human A549 cells assessed as late apoptotic cells at 3 uM after 3 hrs by Annexin V-FITC/propidium iodide staining-based flow cytometric analysis (reference value: 4.52%); assay type: functional
A549 [5] = test: Induction of apoptosis in human A549 cells assessed as early apoptotic cells at 3 uM after 6 hrs by Annexin V-FITC/propidium iodide staining-based flow cytometric analysis (reference value: 2.73%); assay type: functional
A549 [6] = test: Induction of apoptosis in human A549 cells assessed as late apoptotic cells at 3 uM after 6 hrs by Annexin V-FITC/propidium iodide staining-based flow cytometric analysis (reference value: 4.52%); assay type: functional
A549 [7] = test: Induction of apoptosis in human A549 cells assessed as late apoptotic cells at 3 uM after 12 hrs by Annexin V-FITC/propidium iodide staining-based flow cytometric analysis (reference value: 4.52%); assay type: functional
A549 [8] = test: Induction of apoptosis in human A549 cells assessed as early apoptotic cells at 3 uM after 24 hrs by Annexin V-FITC/propidium iodide staining-based flow cytometric analysis (reference value: 2.73%); assay type: functional
A549 [9] = test: Cell cycle arrest in human A549 cells assessed as accumulation of cells at G1 phase at 3 uM after 6 hrs by propidium iodide staining-based flow cytometric analysis (reference value: 57.65%); assay type: functional
A549 [10] = test: Cell cycle arrest in human A549 cells assessed as accumulation of cells at G1 phase at 3 uM after 12 hrs by propidium iodide staining-based flow cytometric analysis (reference value: 57.65%); assay type: functional
A549 [11] = test: Cell cycle arrest in human A549 cells assessed as accumulation of cells at S phase at 3 uM after 12 hrs by propidium iodide staining-based flow cytometric analysis (reference value: 13.85%); assay type: functional
A549 [12] = test: Cell cycle arrest in human A549 cells assessed as accumulation of cells at G2 phase at 3 uM after 12 hrs by propidium iodide staining-based flow cytometric analysis (reference value: 24.02%); assay type: functional
A549 [13] = test: Cell cycle arrest in human A549 cells assessed as accumulation of cells at G1 phase at 3 uM after 24 hrs by propidium iodide staining-based flow cytometric analysis (reference value: 57.65%); assay type: functional
A549 [14] = test: Cell cycle arrest in human A549 cells assessed as accumulation of cells at G2 phase at 3 uM after 24 hrs by propidium iodide staining-based flow cytometric analysis (reference value: 24.02%); assay type: functional
A549 [15] = test: Cell cycle arrest in human A549 cells assessed as decrease in CDK4/6 levels at 3 uM by Western blot analysis; assay type: functional, cell-based; conditions: TDE = time-dependent effect; how it was run: as §1
[16] = molecular target: T1, c-Jun N-terminal kinase, JNK (Homo sapiens) (UniProt P45983+P53779+P45984); test: Activation of JNK phosphorylation in human A549 cells at 3 uM after 3 to 24 hrs by Western blot analysis; assay type: cell-based; how it was run: as §1
[17] = molecular target: T1, c-Jun N-terminal kinase, JNK (Homo sapiens); test: Modulation of JNK in human A549 cells assessed as decrease in STAT3 phosphorylation measured after 24 hrs in presence of JNK inhibitor SP600125 by Western blot analysis; assay type: cell-based
How it was run: (§2)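 A549 cells pre-incubated for 30 min with 12.1 μM kinase inhibitor: SB203580 (p38), SP600125 (JNK), FR180204 (ERK) or LY10249 (Akt). Compound treatment followed for 24 h. Lysates (30 μg protein) analysed by 12% SDS-PAGE and nitrocellulose immunoblot with HRP detection. Three independent experiments, mean ± SD.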

A549 [18] = test: Modulation of ERK in human A549 cells assessed as decrease in STAT3 phosphorylation measured after 24 hrs in presence of ERK inhibitor FR180204 by Western blot analysis; assay type: cell-based
[19] = molecular target: T2, MAP kinase p38 (Homo sapiens) (UniProt O15264+Q15759+Q16539+P53778); test: Modulation of p38 MAPK in human A549 cells assessed as increase in cleaved caspase-3 level measured after 24 hrs in presence of p38 inhibitor SB203580 by Western blot analysis; assay type: cell-based; how it was run: as §2
[20] = molecular target: T1, c-Jun N-terminal kinase, JNK (Homo sapiens); test: Modulation of JNK in human A549 cells assessed as increase in cleaved caspase-3 measured after 24 hrs in presence of JNK inhibitor-SP600125 by Western blot analysis; assay type: cell-based
[21] = molecular target: RAC-alpha serine/threonine-protein kinase (Homo sapiens) (UniProt P31749); test: Modulation of AKT in human A549 cells assessed as increase in p27 levels measured after 24 hrs in presence of Akt inhibitor-LY10249 by Western blot analysis; assay type: cell-based; how it was run: as §2
Chain of RAC-alpha serine/threonine-protein kinase (Homo sapiens) (P31749 whole entry): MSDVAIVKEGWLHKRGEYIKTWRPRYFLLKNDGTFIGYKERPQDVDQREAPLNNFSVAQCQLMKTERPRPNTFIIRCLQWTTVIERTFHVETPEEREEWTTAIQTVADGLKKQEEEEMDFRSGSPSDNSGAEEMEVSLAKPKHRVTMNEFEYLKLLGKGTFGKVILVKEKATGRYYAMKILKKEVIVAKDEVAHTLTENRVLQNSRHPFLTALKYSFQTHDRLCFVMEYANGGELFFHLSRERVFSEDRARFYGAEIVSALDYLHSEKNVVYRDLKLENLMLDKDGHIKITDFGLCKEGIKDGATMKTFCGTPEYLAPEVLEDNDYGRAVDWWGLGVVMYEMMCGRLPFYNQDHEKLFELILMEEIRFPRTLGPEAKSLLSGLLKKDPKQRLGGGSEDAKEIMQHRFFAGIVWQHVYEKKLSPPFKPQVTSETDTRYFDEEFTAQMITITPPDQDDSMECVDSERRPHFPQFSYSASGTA

A549 [22] = test: Induction of ROS generation in human A549 cells assessed as intracellular ROS level at 3 uM after 12 hrs by DCFH-DA staining-based flow cytometric analysis (reference value: 51.8%); assay type: functional
How it was run: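 A549 cells loaded with DCFH-DA (10 μM per legend) for 30 min, then exposed to 3 μM at 37°C for 3, 6, 12 or 24 h. After two PBS washes, intracellular fluorescence is quantified by flow cytometry. Three independent experiments, mean ± SD.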

A549 [23] = test: Inhibition of ERK phosphorylation in human A549 cells at 3 uM after 24 hrs in presence of NAC by Western blot analysis; assay type: cell-based
How it was run: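 A549 cells pretreated with 10 mM NAC for 30 min, then exposed to compound for 24 h. Lysate protein (30 μg) resolved on 12% SDS-PAGE and transferred to nitrocellulose. Probed with primary antibodies overnight at 4°C, then HRP secondary. Band densities from three independent experiments, mean ± SD.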

[24] = molecular target: T2, MAP kinase p38 (Homo sapiens); test: Activation of p38 phosphorylation in human A549 cells at 3 uM after 24 hrs in presence of NAC by Western blot analysis; assay type: cell-based; how it was run: as §1
A549 [25] = test: Induction of apoptosis in human A549 cells assessed as increase in cleaved caspase-3 at 3 uM measured after 24 hrs in presence of NAC by Western blot analysis; assay type: functional, cell-based; how it was run: as §1
A549 [26] = test: Induction of apoptosis in human A549 cells assessed as increase in cleaved PARP at 3 uM measured after 24 hrs in presence of NAC by Western blot analysis; assay type: functional, cell-based; how it was run: as §1

| Activity [16] | Activity [17] | Activity [19] | Activity [20] | Compound | Activity [1] | Activity (A549 [2]) | Activity (A549 [3]) | Activity (A549 [4]) [%] | Activity (A549 [5]) [%] | Activity (A549 [6]) [%] | Activity (A549 [7]) [%] | Activity (A549 [8]) | Activity (A549 [9]) [%] | Activity (A549 [10]) [%] | Activity (A549 [11]) [%] | Activity (A549 [12]) [%] | Activity (A549 [13]) [%] | Activity (A549 [14]) [%] | Activity (A549 [15]) | Activity (A549 [18]) | also measured |
| --- | --- | --- | --- | --- | --- | --- | --- | --- | --- | --- | --- | --- | --- | --- | --- | --- | --- | --- | --- | --- | --- |
| Active | inactive | inactive | inactive | CCCCCCCCCS(=O)(=O)C12OC1C(=O)c1c(OC)ccc(OC)c1C2=O (configuration not stated) | Non-Toxic | Active | Active | 5.43 | 14.47 | 6.43 | 7.87 | 24.66 - 30.02% | 65.95 | 68.84 | 7.18 | 20.99 | 71.38 | 19.84 | Tde | Active | Activity [21]: Active; Activity (A549 [22]): 62.75%; inhibition (A549 [23]): inactive; Activity [24]: inactive; Activity (A549 [25]): inactive; Activity (A549 [26]): inactive |
| Active | inactive | inactive | inactive | CCCS(=O)(=O)C12OC1C(=O)c1c(OC)ccc(OC)c1C2=O (configuration not stated) | Non-Toxic | Active | Active | 5.11 | 16.31 | 7.11 | 0.2 | 48.76% | 66.13 | 69 | 9.06 | 17.49 | 72.02 | 17.13 | Tde | Active | Activity [21]: Active; Activity (A549 [22]): 68.59%; inhibition (A549 [23]): inactive; Activity [24]: inactive; Activity (A549 [25]): inactive; Activity (A549 [26]): inactive |

Source: ChEMBL document CHEMBL4400568, “The design of 1,4-naphthoquinone derivatives and mechanisms underlying apoptosis induction through ROS-dependent MAPK/Akt/STAT3 pathways in human lung cancer cells” (Bioorg Med Chem, 2019)
